Source: PubChem (Johns Hopkins Ion Channel Center)
Compounds with a hit are over-represented: about 3.5% of the library has one in this group of screens.
RGS4 act = potentiators or activators of RGS4. HEK293 M3R/inducible RGS4, carbachol calcium flux Fluo4; hits give low values. B-score at 10 µM. actives 0.92% (n = 310,000). AID 463111;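 active means B-score of the integrated calcium signal more than 4 SD below the library mean, with starting fluorescence not abnormally high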;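 further: negative B-score means reduced calcium response which marks RGS4 activation or potentiation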
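Test system: HEK293 cells with stable M3R and inducible RGS4; also added: carbachol at ECmax as muscarinic agonist stimulus; schedule: dye loading 30 min 37 °C, buffer rest 30 min RT; technique: kinetic calcium fluorescence imaging with Fluo4-AM dye, 2 µM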
MrgX1 PAM = human MrgX1 positive allosteric modulation, primary screen; actives 0.63% (n = 310,000); MrgX1-HEK293, Fluo-4 calcium flux, FDSS; hits give high values; B-score at 10 µM;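 active means plate-corrected calcium response at least 3 library SD above typical, normal starting fluorescence, not activating the receptor alone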;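 further: compound read alongside a low EC10 to EC30 dose of BAM8-22 agonist; peak minus trough fluorescence over baseline measured at the second addition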
Target sequence (Q96LB2 whole entry, looked up): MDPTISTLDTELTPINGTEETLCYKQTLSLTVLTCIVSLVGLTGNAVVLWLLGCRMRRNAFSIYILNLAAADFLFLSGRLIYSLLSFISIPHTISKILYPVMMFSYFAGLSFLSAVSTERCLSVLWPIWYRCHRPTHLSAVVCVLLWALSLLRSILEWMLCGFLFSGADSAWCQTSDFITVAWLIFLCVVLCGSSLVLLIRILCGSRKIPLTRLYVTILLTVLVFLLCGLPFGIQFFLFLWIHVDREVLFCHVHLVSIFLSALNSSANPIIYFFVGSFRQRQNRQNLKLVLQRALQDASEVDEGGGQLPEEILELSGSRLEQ
MrgX1 ag = activates human MrgX1 receptor signaling | actives 0.44% (n = 310,000) | Q96LB2 | B-score at 10 µM | AID 588627 | MrgX1-HEK293 cells, Fluo-4 calcium fluorescence, agonist mode; hits give high values;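 active means calcium response B-score plate-corrected fluorescence ratio at least 3 library SD, with starting fluorescence B-score inside 5 SD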
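Test system: HEK293 cells stably expressing human MrgX1 receptor; amount: 15,000 cells per well; doses: compound delivered in addition one of three; times: overnight plating before 1 h dye loading; detection: Fluo-4 NW calcium-flux fluorescence, kinetic read; read-out basis: B-scored fluorescence response ratio; controls: positive and negative controls per plate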
MrgX1 antag = human MrgX1 receptor antagonism, primary screen. MRGX1-HEK293 calcium flux, Fluo-4, BAM8-22 antagonism; hits give low values. B-score at 10 µM. actives 1.3% (n = 310,000). AID 588676;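 active means calcium-response B-score plate-corrected more than 3 library SD below zero, starting fluorescence within 5 deviations, no agonist response on first addition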;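 further: peak minus trough fluorescence over baseline after final BAM8-22 challenge near maximal dose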
RGS4 inh = inhibitors of human RGS4 | HEK293 M3R/RGS4 inducible, Fluo-4 calcium flux; hits give high values; triggered by carbachol at its EC20 | B-score at 10 µM | actives 0.45% (n = 310,000) | P49798;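 active means B-score, a plate-corrected calcium signal, over three deviations above library mean, with baseline fluorescence within five deviations of library mean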;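 further: RGS4 expression induced by doxycycline in cells with stable M3 receptor; B-score is computed from the integrated fluorescence ratio over baseline after carbachol; higher B-score means a larger calcium signal and so more RGS4 inhibition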
Target sequence (P49798 whole entry, looked up): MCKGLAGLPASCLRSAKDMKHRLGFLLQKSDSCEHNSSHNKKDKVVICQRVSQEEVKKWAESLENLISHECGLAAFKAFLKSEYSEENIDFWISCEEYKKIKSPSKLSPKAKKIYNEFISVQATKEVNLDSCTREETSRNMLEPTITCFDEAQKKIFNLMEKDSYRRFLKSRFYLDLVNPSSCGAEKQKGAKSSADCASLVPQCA
Hits are given with their value; i = inactive; nt = no result given.

SMILES | RGS4 act | MrgX1 PAM | MrgX1 ag | MrgX1 antag | RGS4 inh
Cc1c(C(=O)C(=O)N2CCCc3ccccc32)c2ccccc2n1C | i | i | i | i | i
COc1ccc(CN(C)C(=O)Cc2ccc(OC)c(S(=O)(=O)N3CCOCC3)c2)cc1 | i | i | i | i | i
Cc1ccc(S(=O)(=O)c2cn(Cc3ccc(F)cc3)c3cc4c(cc3c2=O)OCO4)cc1 | i | i | i | -4.6 | i
Cc1ccc(S(=O)(=O)c2cc3c(=O)n4ccccc4nc3n(CCc3ccccc3)c2=N)cc1 | -7.2 | i | i | i | i
COc1ccc(NC(=O)COC(=O)c2ccc(O)cc2)c([N+](=O)[O-])c1 | i | i | i | -5.54 | i
FC(F)(F)c1cc(N2CCN(Cc3ccccc3)CC2)c2ccccc2n1 | i | i | i | i | i
O=S(=O)(NCCN1CCOCC1)c1cc(Cl)c(Cl)cc1Cl | i | i | i | i | i
CC(=O)Nc1ccc(S(=O)(=O)NCc2nc(-c3ccccc3Cl)no2)cc1 | i | i | i | i | i
C/C=C/C=C\C(=O)Nc1cccc(C2=NOC3(C2)C[C@@H](C(N)=O)N(C(=O)c2cc([N+](=O)[O-])cc([N+](=O)[O-])c2C)C3)c1 (some centres not stated) | i | i | i | i | i
CCC(C)Sc1ccc([C@@H]2[C@H]3C(=O)N(CC)C(=O)[C@H]3[C@]3(C(=O)OC)CCCCN23)cc1 (some centres not stated) | nt | i | i | i | nt
NC(=O)[C@@H]1CCNc2c(I)cc([N+](=O)[O-])cc2C(=O)N[C@@H](CCC(=O)O)C(=O)N[C@@H](CO)C(=O)N1 | nt | i | i | -6.49 | nt
COc1ccc(N(Cc2cc3ccc(C)cc3[nH]c2=O)C(=O)C2CCCO2)cc1 (configuration not stated) | i | i | i | i | i
O=C1CCC2S/C(=C/Nc3ccc(C(F)(F)F)cc3)C(=O)N12 (configuration not stated) | i | i | i | -4.82 | i
N#C/C(=C/c1ccc(N2CCCCCC2)o1)c1ccc(Cl)cc1 | i | 6.5 | i | i | i
CN(C)c1cccc(C(=O)NNC(=O)NC2CCCCC2)c1 | i | i | i | i | i
O=C(O)CCCn1cc(NC(=O)c2ccco2)cn1 | i | i | i | i | i
C/C(=C\C(=O)c1ccc(Cl)s1)N(C)C | i | 9.18 | i | i | i
O=C(COc1ccccc1)NNC(=S)NC(=O)c1ccc(Cl)cc1Cl | i | i | 98 | i | i
CC(=O)N1CCN(C(=O)c2ccc(OC3CCN(CCc4ccccc4)CC3)cc2)CC1 | i | i | i | i | i
O=C(N/N=C/c1cc(Br)c(Br)o1)c1cccnc1 | i | i | i | -6 | i
CC(C)(C)C(=O)NC(=S)NNC(=O)C(c1ccccc1)c1ccccc1 | -7.4 | i | 156 | i | i
Cc1cc(Nc2ccccc2)n(C(=O)c2ccc(Cl)cc2)n1 | i | i | i | i | i
Cc1ccc(-c2cnn3c(N4CCOCC4)cc(C)nc23)cc1 | i | i | i | i | i
CC(=O)N/C(=C\c1ccc(Br)s1)C(=O)O | i | i | i | i | i
N=C1/C(=C\c2ccc(-c3cc(Cl)cc(Cl)c3)o2)C(=O)N=C2SC=C(c3ccccc3)N12 | i | i | i | i | i
SMILES | RGS4 act | MrgX1 PAM | MrgX1 ag | MrgX1 antag | RGS4 inh
CC(=O)Oc1c(Cl)cc(Cl)cc1/C=C/c1ccc2ccccc2n1 | i | i | i | -8.32 | i
Cc1nn(CCCC(=O)NCc2ccc(F)cc2)c(=O)c2nccn12 | i | i | i | -5.5 | i
C#CCOCCOCCOCCNc1nc(N2CCOCC2)nc(N2CCN(C(=O)CCCCCCCCCCNC(=O)[C@@H]([C@H](C)CC)n3cc(CCCCCN)nn3)CC2)n1 | nt | i | i | i | nt
COc1ccccc1N/C=C/c1onc(C)c1[N+](=O)[O-] | i | i | i | -6.5 | i
COc1cc(COCC(O)CN2CCc3ccccc3C2)cc(OC)c1OC (configuration not stated) | i | i | i | i | i
O=C(N/C(=C\c1cccc(Br)c1)C(=O)N1CCOCC1)c1ccco1 | i | i | i | i | i
CCOc1ccc(S(=O)(=O)Oc2ccc3ccccc3c2)cc1 | i | i | i | i | i
CCOP(=O)(OCC)C(NC(=O)Nc1ccccc1)c1ccccc1 (configuration not stated) | i | i | i | -4.8 | i
CS(=O)(=O)C1=NSC2=NC(=O)/C(=C\c3ccc(OC(=O)c4ccco4)c(Br)c3)C(=N)N21 | i | 17 | i | i | i
CN(C1CCCCC1)S(=O)(=O)c1ccc2c(c1)c(=O)c(C(=O)NCCN1CCCC1)cn2C | i | i | i | -4.6 | i
O=C(N/N=C/c1cn(-c2ccccc2)nc1-c1cccnc1)c1ccc(F)cc1 | i | i | i | i | i
COc1cc(F)ccc1S(=O)(=O)N1CCN(C23CC4CC(CC(C4)C2)C3)CC1 | i | i | i | i | i
Cc1ccc(S(=O)(=O)N2[C@@H](c3ccc(F)cc3)C(C(=O)O)=CC[C@H]2c2ccc3c(c2)OCO3)cc1 | nt | 9.47 | i | i | nt
N#Cc1nc(-c2cccs2)oc1NCc1ccccc1 | i | i | i | i | i
COC(=O)C1=NN(C(=O)c2ccc(C)cc2)C(O)(c2ccc(Cl)cc2)C1 (configuration not stated) | i | i | 67 | i | i
O=Nc1c(-c2cccc([N+](=O)[O-])c2)nc2ncccn12 | i | i | i | i | 6.2
Cc1cc(-c2nnc(SCC(=O)Nc3ccc(C)c(C)c3)n2N)n[nH]1 | i | i | i | i | i
C/C(=N/Nc1ccc([N+](=O)[O-])cc1)c1c[nH]c2ccccc12 | i | i | i | -4.9 | i
O=C(O)c1c2c(nc3ccccc13)/C(=C/c1cccc([N+](=O)[O-])c1)CCC2 | i | 18 | i | i | i
COc1cc(/C=N/NC(=O)c2cc(-c3c(C)nn(-c4ccccc4)c3C)n[nH]2)ccc1O | i | i | i | i | i
COCCOC(=O)c1c(NC(=O)CN2CCCc3ccccc32)sc(C(N)=O)c1C | i | i | i | i | i
CC(=O)N=c1sc2ccccc2n1C | i | i | i | i | i
Cc1ccc(S(=O)(=O)N/N=C/c2cccc3c2OCCO3)cc1 | i | i | i | i | i
O=C1COc2ccc(N3C(=O)C=CC3=O)cc2N1 | i | i | i | i | 5
Cc1ccc(C)c(NC(=O)C2CC3c4ccccc4C2c2ccccc23)c1 (configuration not stated) | i | i | i | -5.5 | i
COc1cccc2sc(N(CCN(C)C)C(=O)c3ccc4c(c3)CCCC4)nc12 | i | 6.68 | i | i | i
Cn1cccc1CC(=O)NNC(=S)NC(=O)c1ccccc1Br | i | i | i | i | i
